Measured values published in ChEMBL document CHEMBL1145471, “Small molecule regulators of autophagy identified by an image-based high-throughput screen” (Proc Natl Acad Sci U S A, 2007).
Activity calls are given as the source filed them. No cut-off for these calls is given here.

Key:
[1] = test system: H4; assay: Effect on FYVE-RFP+ vesicle intensity per cell in human H4 cells after 8 hrs relative to control; format: functional; design: concentration or dose not given beside the values
Summary of the method: (§1)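 H4 cells stably expressing FYVE-RFP (H4-FYVE), grown in DMEM with 10% FBS, penicillin/streptomycin and 2 mM L-glutamine at 37°C, 5% CO2, seeded in 96-well plates and exposed to compound. Fixed in 4% paraformaldehyde, nuclei stained with 3 μg/ml DAPI, FYVE-RFP+ vesicles quantified by high-throughput fluorescence microscopy against DMSO control. Triplicate wells, mean ± SD.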

[2] = test system: H4; assay: Increase in light chain 3-GFP+ autophagosome vesicle area per cell in human H4 cells at 5.8 uM after 24 hrs by high throughput fluorescence microscopy relative to control; format: functional
Summary of the method: (§2)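 H4 cells stably expressing LC3-GFP, seeded in 96-well plates and exposed to compound for 24 h; screening concentrations were 3–12 μM, with rapamycin 0.22 μM and bafilomycin A1 0.40 μM. Cells fixed in 4% paraformaldehyde and stained with 3 μg/ml DAPI. Number, size and intensity of LC3-GFP spots measured by high-throughput fluorescence microscopy and expressed as percent of DMSO-treated wells. Rapamycin was the positive control. Triplicate wells, mean ± SD; experiments repeated three times.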

[3] = test system: H4; assay: Increase in long-lived protein degradation in human H4 cells after 1 hr relative to control; format: functional; design: concentration or dose not given beside the values
[4] = test system: H4; assay: Effect on FYVE-RFP+ vesicle intensity per cell in human H4 cells after 2 hrs relative to control; format: functional; design: concentration or dose not given beside the values; summary of the method: as §1
[5] = test system: H4; assay: Increase in long-lived protein degradation in human H4 cells after 4 hrs relative to control; format: functional; design: concentration or dose not given beside the values
[6] = test system: H4; assay: Increase in light chain 3-GFP+ autophagosome vesicle number per cell in human H4 cells at 5.8 uM after 24 hrs by high throughput fluorescence microscopy relative to control; format: functional
Summary of the method: (§3)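 H4 cells stably expressing LC3-GFP were grown in DMEM with 10% FBS and 2 mM L-glutamine at 37°C, 5% CO2. They were exposed to each compound for 24 h, with DMSO as negative and rapamycin as positive control. Cells were then fixed in 4% paraformaldehyde and stained with 3 μg/ml DAPI. High-throughput fluorescence imaging scored LC3-GFP spot number, size and intensity, expressed relative to DMSO. Mean ± SD of triplicates; experiments repeated three times.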

[7] = test system: H4; assay: Increase in long-lived protein degradation in human H4 cells after 2 hrs relative to control; format: functional; design: concentration or dose not given beside the values
[8] = test system: H4; assay: Induction of light chain 3-GFP level in human H4 cells at 5.8 uM after 24 hrs by high throughput fluorescence microscopy relative to control; format: functional
Summary of the method: (§4)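 H4 cells stably expressing LC3-GFP, grown in DMEM with 10% FBS, penicillin/streptomycin and 2 mM L-glutamine at 37°C, 5% CO2. Cells were seeded in 96-well plates and exposed to library compounds at 3–12 μM for 24 h, then fixed in 4% paraformaldehyde and stained with 3 μg/ml DAPI. LC3-GFP spot number, size and intensity were measured by high-throughput fluorescence microscopy and expressed relative to DMSO. Triplicates, mean ± SD.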

[9] = test system: H4; assay: Increase in long-lived protein degradation in human H4 cells after 24 hrs relative to control; format: functional; design: concentration or dose not given beside the values
[10] = test system: H4; assay: Increase in light chain 3-GFP+ autophagosome vesicle intensity per cell in human H4 cells at 5.8 uM after 24 hrs by high throughput fluorescence microscopy relative to control; format: functional; summary of the method: as §3
[11] = test system: H4; assay: Effect on FYVE-RFP+ vesicle intensity per cell in human H4 cells after 4 hrs relative to control; format: functional; design: concentration or dose not given beside the values; summary of the method: as §1
[12] = test system: H4; assay: Induction of light chain 3-GFP level in human H4 cells at 6.6 uM after 24 hrs by high throughput fluorescence microscopy relative to control; format: functional; summary of the method: as §4
[13] = test system: H4; assay: Increase in light chain 3-GFP+ autophagosome vesicle area per cell in human H4 cells at 6.6 uM after 24 hrs by high throughput fluorescence microscopy relative to control; format: functional; summary of the method: as §2
[14] = test system: H4; assay: Increase in light chain 3-GFP+ autophagosome vesicle intensity per cell in human H4 cells at 6.6 uM after 24 hrs by high throughput fluorescence microscopy relative to control; format: functional; summary of the method: as §3
[15] = test system: H4; assay: Increase in light chain 3-GFP+ autophagosome vesicle number per cell in human H4 cells at 6.6 uM after 24 hrs by high throughput fluorescence microscopy relative to control; format: functional; summary of the method: as §3
[16] = test system: H4; assay: Increase in FYVE-RFP+ vesicle intensity per cell in human H4 cells after 8 hrs relative to control; format: functional; design: concentration or dose not given beside the values; summary of the method: as §1
[17] = test system: H4; assay: Increase in ratio of light chain 3 subunit 2 to light chain 3 subunit 1 in human H4 cells at 4.8 uM after 4 hrs by Western blot; format: functional, cell-based
Summary of the method: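 H4 cells were treated with each compound for 4 h, then lysed. Lysates were immunoblotted with anti-LC3 antibody, with actin as loading control. LC3II and LC3I bands were compared as an LC3II/LC3I ratio.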

[18] = test system: H4; assay: Increase in light chain 3-GFP+ autophagosome vesicle area per cell in human H4 cells at 4.8 uM after 24 hrs by high throughput fluorescence microscopy relative to control; format: functional; summary of the method: as §2
[19] = test system: H4; assay: Induction of light chain 3-GFP level in human H4 cells at 4.8 uM after 24 hrs by high throughput fluorescence microscopy relative to control; format: functional; summary of the method: as §4
[20] = test system: H4; assay: Increase in light chain 3-GFP+ autophagosome vesicle intensity per cell in human H4 cells at 4.8 uM after 24 hrs by high throughput fluorescence microscopy relative to control; format: functional; summary of the method: as §3
[21] = test system: H4; assay: Increase in FYVE-RFP+ vesicle intensity per cell in human H4 cells after 2 hrs relative to control; format: functional; design: concentration or dose not given beside the values; summary of the method: as §1
[22] = test system: H4; assay: Increase in light chain 3-GFP+ autophagosome vesicle number per cell in human H4 cells at 4.8 uM after 24 hrs by high throughput fluorescence microscopy relative to control; format: functional; summary of the method: as §3
[23] = target: Serine/threonine-protein kinase mTOR (Homo sapiens, UniProt P42345); assay: Effect on mTOR phosphorylation in human H4 cells at 4.8 uM after 4 hrs; format: cell-based
Summary of the method: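 H4 cells exposed to compound for 4 h. Lysates analysed by Western blot with anti-phospho and anti-total mTOR antibodies, with actin as loading control. Rapamycin served as reference.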

[24] = test system: H4; assay: Increase in FYVE-RFP+ vesicle intensity per cell in human H4 cells after 4 hrs relative to control; format: functional; design: concentration or dose not given beside the values; summary of the method: as §1

Compound | Activity [1] | Activity [3] | Activity [4] | Activity [5] | Activity [7] | Activity [9] | Activity [11] | also measured
CCN(CC)CCCCCCCCOC(=O)c1cc(OC)c(OC)c(OC)c1 | 78.64% | 106.69% | 89.59% | 109.05% | 124.85% | 95.47% | 74.72% | Activity [2]: 201.59%; Activity [6]: 170.87%; Activity [8]: 145.22%; Activity [10]: 229.5%
CCCNCC(O)COc1ccccc1C(=O)CCc1ccccc1 (stereo not given) [PROPAFENONE] | 62.87% | 114.56% | 114.69% | 99.78% | 113.22% | 102.73% | 78.75% | Activity [12]: 99.88%; Activity [13]: 271.21%; Activity [14]: 385.97%; Activity [15]: 210.4%
COC(=O)C1=C(C)NC(C)=C(C(=O)OCCN(C)Cc2ccccc2)C1c1cccc([N+](=O)[O-])c1 (stereo not given) [NICARDIPINE] |  | 84.62% |  | 122.6% | 126.59% | 121.03% |  | Activity [16]: 104.77%; Activity [17]: Active; Activity [18]: 197.46%; Activity [19]: 131.58%; Activity [20]: 229.64%; Activity [21]: 132.05%; Activity [22]: 169.02%; Activity [23]: inactive; Activity [24]: 112.51%
